Laboratory results as given in PubChem BioAssay AID651753 (Broad Institute, 2012).
Several values for one entry are separate records, joined by “and”; a condition that tells them apart may be missing. Equal values may be shown once. Activity calls are given as the source filed them.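 Rule for the calls: active = falling-signal curve whose AC50 is no more than twice the top valid dose; inconclusive = flat fit with moderate inhibition, or poor fit; inactive = the rest.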

Experiments:
[1] = tested on: SK-MEL-5 TRPM1-promoter luciferase, luminescence, 24 h; experiment: MITF transcriptional reporter suppression – cell-based, SK-MEL-5, luciferase, dry powder, set 10, dose response (AID 651753)
How it was run: (§1)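 Signal: Steady-Glo luminescence, 5 min at room temperature; Assay system: TRPM1-promoter luciferase SK-MEL-5 melanoma cells; Medium: DMEM lacking phenol red, plus 10% heat-inactivated FBS; Timing: compound addition one day post-seeding, then 24 h exposure at 37 °C.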

[2] = as above; conditions: SK-MEL-5 TRPM1-promoter luciferase, luminescence, 24 h; at 35 µM (top of the series)
How it was run: as §1

Structure (SMILES) | AC50 [1] | activity change, negative = inhibition [2]
NC1=CC(=O)c2ccccc2C1=O | 1.39 µM | –
NS(=O)(=O)c1ccc(NC2=CC(=O)c3ccccc3C2=O)cc1 | 0.651 µM and 0.229 µM | –
Cc1ccc(NC2=CC(=O)c3ccccc3C2=O)cc1 | 3.13 µM | 76.9% (inactive)
CC(C)N1CCN(C2=C(Nc3ccc(F)cc3F)C(=O)c3ccccc3C2=O)CC1 | 12.6 µM | –
COc1ccc(NC2=C(N3CCCCC3)C(=O)c3ccccc3C2=O)cc1 | 17.2 µM | –
O=C1C(Nc2ccc(Br)cc2)=C(N2CCCCC2)C(=O)c2ccccc21 | 19.2 µM | –
CCN1CCN(C2=C(Nc3ccc(F)cc3F)C(=O)c3ccccc3C2=O)CC1 | 11.4 µM | –
COC1=C(NS(=O)(=O)c2ccccc2)C(=O)c2ccccc2C1=O | 8.13 µM | –
O=C1C=C(Nc2ccccc2)C(=O)c2ccccc21 | 3.89 µM | –
O=C1C(Nc2ccc(F)cc2)=C(N2CCCCC2)C(=O)c2ccccc21 | 18.5 µM | –
O=C1C=C(Nc2ccc([N+](=O)[O-])c(C(F)(F)F)c2)C(=O)c2ccccc21 | 0.718 µM | –
CC(C)N1CCN(C2=C(Nc3ccc(F)cc3)C(=O)c3ccccc3C2=O)CC1 | 29.2 µM | –
CN1CCN(C2=C(Nc3ccc(F)cc3F)C(=O)c3ccccc3C2=O)CC1 | 13.1 µM | –
O=C1C(Nc2cccc(Cl)c2)=C(N2CCCC2)C(=O)c2ccccc21 | > 70 µM (inactive) | –
O=C(NC1=C(N2CCN(c3ccccc3)CC2)C(=O)c2ccccc2C1=O)c1ccccc1 | > 70 µM (inactive) | –
O=C1C(Nc2ccc(Cl)cc2)=C(N2CCCC2)C(=O)c2ccccc21 | > 70 µM (inactive) | –
